In brackets after ≈: the same amount, converted by molar mass. Peptide text beside a SMILES is read from it.
Experiments:
[1] = test system: Acinetobacter calcoaceticus subsp. anitratus; assay: Compound tested for the antimicrobial activity against Acinetobacter anitratus; type: functional
How it was run: (§1)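 MIC by microbroth dilution in Tryptic Soy Broth; inoculum 5×10^5 CFU/mL; plates incubated 18-20 h at 37 °C; assay pH approximately 7.4.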

[2] = test system: Escherichia coli; assay: Compound tested for in vitro susceptibility against ATCC strain 25922 of Escherichia coli; type: functional; conditions: ATCC25922
How it was run: (§2)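 Microbroth dilution in Tryptic Soy Broth; inoculum 5×10^5 CFU/mL; plates incubated at 37 °C for 18-20 h; value reported as minimal inhibitory concentration (µg/mL).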

[3] = test system: Enterobacter cloacae; assay: Compound tested for the antimicrobial activity against Enterobacter cloacae; type: functional; how it was run: as §2
[4] = test system: Enterobacter cloacae; assay: Compound tested for the antimicrobial activity against Enterobacter cloacae ROS; type: functional, enterobacter cloacaeros; how it was run: as §1
[5] = Hemolytic activity towards human erythrocytes is evaluated for magainin 2 at peptide concentration of 100 µg/mL; type: functional
How it was run: (§3)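 Washed human erythrocytes from healthy volunteers (3 mL packed cells, PBS pH 7.4 washes, diluted to 20 mL) exposed to peptide in PBS at 25-200 µg/mL, 30 min at 37 °C; supernatant absorbance at 576 nm after centrifugation; 0.1% Triton X-100 taken as 100% hemolysis; duplicates.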

[6] = Hemolytic activity towards human erythrocytes is evaluated for magainin 2 at peptide concentration of 200 µg/mL; type: functional; how it was run: as §3
[7] = Hemolytic activity towards human erythrocytes is evaluated for magainin 2 at peptide concentration of 25 ug/mL; type: functional; how it was run: as §3
[8] = Hemolytic activity towards human erythrocytes is evaluated for magainin 2 at peptide concentration of 50 µg/mL; type: functional; how it was run: as §3
[9] = test system: Klebsiella pneumoniae; assay: Compound tested for the antimicrobial activity against Klebsiella pneumoniae; type: functional; how it was run: as §1
[10] = test system: Pseudomonas aeruginosa; assay: Compound tested for the antimicrobial activity against Pseudomonas aeruginosa strain 8; type: functional; how it was run: as §2
[11] = test system: Pseudomonas aeruginosa; assay: Compound tested for the antimicrobial activity against Pseudomonas aeruginosa strain 9; type: functional; how it was run: as §2
[12] = test system: Pseudomonas aeruginosa; assay: Compound tested for the antimicrobial activity against Pseudomonas aeruginosa strain ATCC 25916; type: functional; how it was run: as §2
[13] = test system: Proteus mirabilis; assay: Compound tested for the antimicrobial activity against Proteus mirabilis; type: functional; how it was run: as §2
[14] = test system: Pseudomonas aeruginosa; assay: Compound tested for in vitro susceptibility against ATCC strain 27853 of Pseudomonas aeruginosa; type: functional; conditions: ATCC 27853; how it was run: as §2
[15] = test system: Pseudomonas aeruginosa; assay: Compound tested for the antimicrobial activity against Pseudomonas aeruginosa strain 1; type: functional; how it was run: as §2
[16] = test system: Pseudomonas aeruginosa; assay: Compound tested for the antimicrobial activity against Pseudomonas aeruginosa strain 10; type: functional; how it was run: as §2
[17] = test system: Pseudomonas aeruginosa; assay: Compound tested for the antimicrobial activity against Pseudomonas aeruginosa strain 11; type: functional; how it was run: as §2
[18] = test system: Pseudomonas aeruginosa; assay: Compound tested for the antimicrobial activity against Pseudomonas aeruginosa strain 2; type: functional; how it was run: as §2
[19] = test system: Pseudomonas aeruginosa; assay: Compound tested for the antimicrobial activity against Pseudomonas aeruginosa strain 3; type: functional; how it was run: as §2
[20] = test system: Pseudomonas aeruginosa; assay: Compound tested for the antimicrobial activity against Pseudomonas aeruginosa strain 4; type: functional; how it was run: as §2
[21] = test system: Pseudomonas aeruginosa; assay: Compound tested for the antimicrobial activity against Pseudomonas aeruginosa strain 5; type: functional; how it was run: as §2
[22] = test system: Pseudomonas aeruginosa; assay: Compound tested for the antimicrobial activity against Pseudomonas aeruginosa strain 6; type: functional; how it was run: as §2
[23] = test system: Pseudomonas aeruginosa; assay: Compound tested for the antimicrobial activity against Pseudomonas aeruginosa strain 7; type: functional; how it was run: as §2
[24] = test system: Salmonella enterica subsp. enterica serovar Anatum; assay: Compound tested for the antimicrobial activity against S. a natum; type: functional, salmoneila anatum; how it was run: as §2
[25] = test system: Staphylococcus aureus; assay: Compound tested for the activity against Staphylococcus aureus strain 4; type: functional; how it was run: as §2
[26] = test system: Staphylococcus aureus; assay: Compound tested for the activity against Staphylococcus aureus strain 5; type: functional; how it was run: as §2
[27] = test system: Staphylococcus aureus; assay: Compound tested for the activity against Staphylococcus aureus strain 6; type: functional; how it was run: as §2
[28] = test system: Staphylococcus aureus; assay: Compound tested for the activity against Staphylococcus aureus strain 7; type: functional; how it was run: as §2
[29] = test system: Staphylococcus aureus; assay: Compound tested for the activity against Staphylococcus aureus strain 8; type: functional; how it was run: as §2
[30] = test system: Staphylococcus aureus; assay: Compound tested for the activity against Staphylococcus aureus strain 9; type: functional; how it was run: as §2
[31] = test system: Staphylococcus aureus; assay: Compound tested for the activity against Staphylococcus aureus strain ATCC 28953; type: functional; how it was run: as §2
[32] = test system: Staphylococcus aureus; assay: Compound tested for in vitro susceptibility against ATCC strain 29213 of Staphylococcus aureus; type: functional; how it was run: as §2
[33] = test system: Shigella flexneri; assay: Compound tested for the antimicrobial activity against Shigella flexneri; type: functional; how it was run: as §1
[34] = test system: Staphylococcus aureus; assay: Compound tested for the activity against Staphylococcus aureus strain 1; type: functional; how it was run: as §2
[35] = test system: Staphylococcus aureus; assay: Compound tested for the activity against Staphylococcus aureus strain 10; type: functional; how it was run: as §2
[36] = test system: Staphylococcus aureus; assay: Compound tested for the activity against Staphylococcus aureus strain 11; type: functional; how it was run: as §2
[37] = test system: Staphylococcus aureus; assay: Compound tested for the activity against Staphylococcus aureus strain 2; type: functional; how it was run: as §2
[38] = test system: Staphylococcus aureus; assay: Compound tested for the activity against Staphylococcus aureus strain 3; type: functional; how it was run: as §2
[39] = test system: Staphylococcus aureus; assay: Compound tested for the activity against strain of Staphylococcus aureus ATCC 28953; type: functional; how it was run: as §2

Row | SMILES | MIC [2] [µg/mL] | Hemolysis [5] [%] | Hemolysis [6] [%] | Hemolysis [7] [%] | Hemolysis [8] [%] | MIC [10] [µg/mL] | MIC [11] [µg/mL] | MIC [12] [µg/mL] | MIC [14] [µg/mL] | MIC [15] [µg/mL] | MIC [16] [µg/mL] | MIC [17] [µg/mL] | MIC [18] [µg/mL] | MIC [19] [µg/mL] | MIC [20] [µg/mL] | MIC [21] [µg/mL] | MIC [22] [µg/mL] | MIC [23] [µg/mL] | MIC [25] [µg/mL] | MIC [26] [µg/mL] | also measured
1 | CC(C)C[C@H](NC(=O)[C@H](C)NC(=O)[C@H](CCCCN)NC(=O)[C@H](C)NC(=O)[C@H](CC(C)C)NC(=O)[C@H](CCCCN)NC(=O)[C@H](C)NC(=O)[C@H](CC(C)C)NC(=O)[C@H](CCCCN)NC(=O)[C@H](C)NC(=O)[C@H](CC(C)C)NC(=O)[C@H](CCCCN)NC(=O)[C@H](CCCCN)NC(=O)[C@H](C)NC(=O)[C@H](CC(C)C)NC(=O)[C@@H](N)CCCCN)C(=O)O (H-KLAKKLAKLAKLAKAL-OH) | 6.25 (≈ 3.66 µM) | 1 | 2 | 1 | 1 | 50 (≈ 29.3 µM) | > 100 | 6.25 (≈ 3.66 µM) | 3.12 (≈ 1.83 µM) | 3.12 (≈ 1.83 µM) | > 100 | 6.25 (≈ 3.66 µM) | 6.25 (≈ 3.66 µM) | 3.12 (≈ 1.83 µM) | 3.12 (≈ 1.83 µM) | 6.25 (≈ 3.66 µM) | > 100 | 6.25 (≈ 3.66 µM) | > 100 | > 100 | MIC [1]: 3.12 µg/mL (≈ 1.83 µM); MIC [3]: 3.12 µg/mL (≈ 1.83 µM); MIC [4]: 12.5 µg/mL (≈ 7.32 µM); MIC [9]: 12.5 µg/mL (≈ 7.32 µM); MIC [13]: > 100 µg/mL; MIC [24]: 25 µg/mL (≈ 14.6 µM); MIC [27]: > 100 µg/mL; MIC [28]: > 100 µg/mL; MIC [29]: > 100 µg/mL; MIC [30]: > 100 µg/mL; MIC [31]: > 100 µg/mL; MIC [32]: 12.5 µg/mL (≈ 7.32 µM); MIC [33]: 25 µg/mL (≈ 14.6 µM); MIC [34]: > 100 µg/mL; MIC [35]: > 100 µg/mL; MIC [36]: > 100 µg/mL; MIC [37]: > 100 µg/mL; MIC [38]: > 100 µg/mL
2 | CC(C)C[C@H](NC(=O)[C@H](Cc1c[nH]c2ccccc12)NC(=O)[C@H](CCCCN)NC(=O)[C@H](CCCCN)NC(=O)[C@@H](N)Cc1c[nH]c2ccccc12)C(=O)N[C@@H](Cc1c[nH]c2ccccc12)C(=O)N[C@@H](C)C(=O)N[C@@H](CCCCN)C(=O)N[C@@H](Cc1c[nH]c2ccccc12)C(=O)O (H-WKKWLWAKW-OH) | 50 (≈ 37.5 µM) | 4 | 5 | 1 | 1 | 50 (≈ 37.5 µM) | > 100 | 50 (≈ 37.5 µM) | 12.5 (≈ 9.39 µM) | 50 (≈ 37.5 µM) | > 100 | 50 (≈ 37.5 µM) | 12.5 (≈ 9.39 µM) | 50 (≈ 37.5 µM) | 50 (≈ 37.5 µM) | 50 (≈ 37.5 µM) | > 100 | 50 (≈ 37.5 µM) | 50 (≈ 37.5 µM) | 50 (≈ 37.5 µM) | MIC [27]: 50 µg/mL (≈ 37.5 µM); MIC [28]: 25 µg/mL (≈ 18.8 µM); MIC [29]: 50 µg/mL (≈ 37.5 µM); MIC [30]: 50 µg/mL (≈ 37.5 µM); MIC [39]: > 100 µg/mL; MIC [32]: 25 µg/mL (≈ 18.8 µM); MIC [34]: 50 µg/mL (≈ 37.5 µM); MIC [35]: 50 µg/mL (≈ 37.5 µM); MIC [36]: 50 µg/mL (≈ 37.5 µM); MIC [37]: 25 µg/mL (≈ 18.8 µM); MIC [38]: > 100 µg/mL

Reference: ChEMBL document CHEMBL1126653, “Structure-function studies of amphiphilic antibacterial peptides” (1993)
